Reference: ChEMBL document CHEMBL1134668, “Hydrazinonaphthalene and azonaphthalene thrombopoietin mimics are nonpeptidyl promoters of megakaryocytopoiesis” (J Med Chem, 2001)

Columns and labels:
[1] = Effective concentration (EC50) required to inhibit CD34 cell differentiation; format: functional; settings: Homo sapiens
Outline: (§1)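 Human bone marrow CD34+ cells from light density marrow cells (2 × 10^6 cells/mL) in IMDM with 20% v/v FCS and rhSCF 100 ng/mL, cultured with sample or TPO (maximal 100 ng/mL) for 10 days at 5% CO2 and 4% O2. Stained with FITC-anti-CD41 and FITC-anti-IgG1 isotype control, formaldehyde-fixed, flow cytometry; %CD41 = CD41 positive minus isotype positive.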

[2] = Compound tested for UT7/TPO cell proliferation activity (%TPO) using proliferation assay.; format: functional, Homo sapiens
Outline: (§2)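 UT7/TPO cells kept in IMDM/10% FBS/glutamine plus rhTPO, starved overnight without TPO. Cells (0.2 × 10^6/mL) in starving medium incubated with compounds (0.32% DMSO final) or rhTPO, 37 °C, 5% CO2, 72 h. Pellet DNA content read by BrdU kit. Mean value over control as % of maximal-TPO response, duplicates, plotted vs concentration for EC50.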

[3] = target: T1, Thrombopoietin receptor (Homo sapiens) (UniProt P40238); assay: Thrombopoietin luciferase activity in BAF-3 cells; format: cell-based; settings: BaF3
T1 sequence (whole entry): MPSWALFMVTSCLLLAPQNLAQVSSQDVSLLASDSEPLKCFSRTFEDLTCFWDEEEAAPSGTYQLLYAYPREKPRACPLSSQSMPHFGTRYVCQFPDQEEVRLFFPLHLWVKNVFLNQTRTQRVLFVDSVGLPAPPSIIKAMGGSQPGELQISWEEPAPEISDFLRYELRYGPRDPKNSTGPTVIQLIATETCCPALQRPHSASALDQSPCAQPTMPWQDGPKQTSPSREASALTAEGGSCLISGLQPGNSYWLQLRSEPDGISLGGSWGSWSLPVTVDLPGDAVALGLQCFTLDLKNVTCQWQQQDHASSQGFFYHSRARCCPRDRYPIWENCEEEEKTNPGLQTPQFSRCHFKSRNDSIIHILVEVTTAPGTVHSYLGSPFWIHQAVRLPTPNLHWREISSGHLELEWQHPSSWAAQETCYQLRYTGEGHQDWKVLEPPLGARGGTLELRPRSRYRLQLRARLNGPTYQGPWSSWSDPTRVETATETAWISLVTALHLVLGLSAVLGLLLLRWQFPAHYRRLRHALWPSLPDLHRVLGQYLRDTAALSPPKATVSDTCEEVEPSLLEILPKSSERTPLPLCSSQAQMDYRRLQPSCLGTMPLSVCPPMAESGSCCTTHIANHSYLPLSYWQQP

[4] = Compound tested for CD34+ cell differentiation activity (%TPO) using CD34+ differentiation assay; format: functional, Homo sapiens; outline: as §1
Thrombopoietin receptor = target: T2, Thrombopoietin receptor (Homo sapiens, UniProt P40238); assay: Effective concentration for thrombopoietin luciferase activity was determined in BAF-3 cells; format: cell-based, BaF3
T2 sequence (P40238 whole entry): T1 sequence (whole entry)

[5] = Effective concentration required to inhibit UT7/TPO cell proliferation was determined.; format: functional, cell-based; settings: Homo sapiens; outline: as §2

Structure (SMILES)	EC50 [1] [nM]	TPO [2] [%]	Efficacy [3] [%]	TPO [4] [%]	EC50 (Thrombopoietin receptor) [nM]	Efficacy [2] [%]	EC50 [5] [nM]
Cc1[nH]n(-c2ccc(C(C)(C)C)cc2)c(=O)c1/N=N/c1c(O)cc(S(=O)(=O)O)c2ccccc12	30	100	86	100	20		
Cc1[nH]n(-c2cccc(Cl)c2)c(=O)c1/N=N/c1c(O)cc(S(=O)(=O)O)c2ccccc12			34		2000	45	500
